Activity calls are given as the source filed them. The rule behind the calls is not given here.
Legend:
[1] = tested on: Proto-oncogene tyrosine-protein kinase receptor Ret (Homo sapiens), P07949 [Y791F]; assay: Inhibition of RET Y791F mutant at 10 uM
Plasma = assay: Metabolic stability in rat plasma assessed as compound remaining at 1 uM after 60 mins by Lc/Ms method; assay type: ADME, cell-free; settings: 1 h
Procedure, shortened: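 Compound at 1 µM (2.5% DMSO final) in fresh rat plasma at 37 °C. Stopped at 0, 30 and 60 min with two volumes methanol plus internal standard, then LC-MS. Percent parent remaining relative to 0 min, from peak area ratios to internal standard. Duplicate runs, with a plasma-labile positive control.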

[2] = tested on: Receptor-type tyrosine-protein kinase FLT3 (Homo sapiens), P36888 [D835Y]; assay: Inhibition of FLT3 D835Y mutant at 10 uM
[3] = tested on: Proto-oncogene tyrosine-protein kinase receptor Ret (Homo sapiens), P07949 [V804L]; assay: Inhibition of RET V804L mutant at 10 uM
Sequence of Proto-oncogene tyrosine-protein kinase receptor Ret (Homo sapiens), P07949 [V804L] (P07949 whole entry V804L): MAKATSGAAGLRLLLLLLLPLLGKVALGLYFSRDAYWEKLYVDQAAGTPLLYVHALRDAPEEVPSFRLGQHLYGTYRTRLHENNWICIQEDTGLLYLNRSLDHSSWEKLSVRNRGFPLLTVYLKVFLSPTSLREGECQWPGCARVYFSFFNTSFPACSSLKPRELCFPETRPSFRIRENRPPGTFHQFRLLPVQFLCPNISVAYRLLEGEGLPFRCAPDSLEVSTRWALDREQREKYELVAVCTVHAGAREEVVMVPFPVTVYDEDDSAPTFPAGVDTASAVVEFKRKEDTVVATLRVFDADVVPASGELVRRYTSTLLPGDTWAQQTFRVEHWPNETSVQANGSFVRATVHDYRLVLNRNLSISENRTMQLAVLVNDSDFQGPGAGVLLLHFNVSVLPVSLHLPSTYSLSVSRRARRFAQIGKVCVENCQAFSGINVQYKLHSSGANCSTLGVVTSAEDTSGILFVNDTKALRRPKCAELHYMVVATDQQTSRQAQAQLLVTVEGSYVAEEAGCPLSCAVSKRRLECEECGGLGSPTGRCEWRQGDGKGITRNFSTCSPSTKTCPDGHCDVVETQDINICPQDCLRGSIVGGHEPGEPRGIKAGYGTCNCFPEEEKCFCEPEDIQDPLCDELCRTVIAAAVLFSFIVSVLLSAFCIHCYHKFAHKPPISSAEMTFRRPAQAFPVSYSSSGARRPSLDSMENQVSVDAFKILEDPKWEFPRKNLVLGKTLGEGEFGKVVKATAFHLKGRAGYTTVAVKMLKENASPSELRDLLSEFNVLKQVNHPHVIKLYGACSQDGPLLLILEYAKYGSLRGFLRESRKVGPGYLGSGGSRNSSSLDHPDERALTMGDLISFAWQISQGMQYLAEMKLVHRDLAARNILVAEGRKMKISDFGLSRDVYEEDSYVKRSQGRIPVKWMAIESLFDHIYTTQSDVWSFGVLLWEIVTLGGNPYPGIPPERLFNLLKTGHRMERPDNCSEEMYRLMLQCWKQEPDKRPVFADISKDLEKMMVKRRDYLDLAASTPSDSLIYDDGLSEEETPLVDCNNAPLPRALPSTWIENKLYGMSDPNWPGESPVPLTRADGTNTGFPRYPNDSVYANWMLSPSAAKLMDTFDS

U-87MG ATCC = assay: Growth inhibition of human U87 cells grown as spheroids assessed reduction in decrease in spheroid volumes reated consecutively for 6 days by hanging drop method; assay type: functional, cell-based
Procedure, shortened: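 U87 glioblastoma spheroids formed by hanging drop, 200 cells per 20 µl drop, inverted for 5 days in a humidity chamber. Spheroids moved onto 1% low-melt agarose-coated wells. Compound or DMSO added every 24 h for 6 days. Volume (µm³) calculated from length and width measured with an optical micrometer. Four independent experiments.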

[4] = biological target: T1, Phosphatidylinositol 4,5-bisphosphate 3-kinase catalytic subunit delta isoform (Homo sapiens, UniProt O00329); assay: Inhibition of PI3Kdelta; settings: read-out: I50
T1 sequence (O00329 whole entry): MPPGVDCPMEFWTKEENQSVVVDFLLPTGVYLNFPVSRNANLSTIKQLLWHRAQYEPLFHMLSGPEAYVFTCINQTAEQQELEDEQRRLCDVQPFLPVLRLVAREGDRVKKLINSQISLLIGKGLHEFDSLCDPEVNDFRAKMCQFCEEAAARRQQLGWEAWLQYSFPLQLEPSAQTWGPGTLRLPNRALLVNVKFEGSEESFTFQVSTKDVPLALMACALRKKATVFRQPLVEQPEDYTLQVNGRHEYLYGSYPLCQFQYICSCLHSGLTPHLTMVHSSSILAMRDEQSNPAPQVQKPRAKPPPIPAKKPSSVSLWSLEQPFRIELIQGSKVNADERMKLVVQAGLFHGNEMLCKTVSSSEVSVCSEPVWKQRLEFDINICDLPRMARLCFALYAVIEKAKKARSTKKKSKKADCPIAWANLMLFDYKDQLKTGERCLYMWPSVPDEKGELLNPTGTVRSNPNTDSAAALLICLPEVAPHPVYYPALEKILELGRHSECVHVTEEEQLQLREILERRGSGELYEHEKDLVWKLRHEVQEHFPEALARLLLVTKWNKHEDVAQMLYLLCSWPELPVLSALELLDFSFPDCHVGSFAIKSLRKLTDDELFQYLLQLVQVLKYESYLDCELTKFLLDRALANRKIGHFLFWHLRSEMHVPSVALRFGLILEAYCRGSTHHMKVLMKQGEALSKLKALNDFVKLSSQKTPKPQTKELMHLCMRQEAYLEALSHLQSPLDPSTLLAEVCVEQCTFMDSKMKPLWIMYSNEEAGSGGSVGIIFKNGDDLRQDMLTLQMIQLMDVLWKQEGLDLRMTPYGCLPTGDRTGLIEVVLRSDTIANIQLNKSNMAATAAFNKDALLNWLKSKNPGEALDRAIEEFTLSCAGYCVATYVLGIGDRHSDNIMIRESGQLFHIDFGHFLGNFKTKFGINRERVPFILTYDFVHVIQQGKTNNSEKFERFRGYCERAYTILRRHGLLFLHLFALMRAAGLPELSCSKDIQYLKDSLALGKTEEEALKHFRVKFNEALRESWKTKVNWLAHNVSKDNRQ

[5] = biological target: Myosin light chain kinase 2, skeletal/cardiac muscle (Homo sapiens) (UniProt Q9H1R3); assay: Inhibition of MYLK2 at 10 uM
[6] = biological target: Vascular endothelial growth factor receptor 3 (Homo sapiens) (UniProt P35916); assay: Inhibition of FLT4 at 10 uM
[7] = tested on: Platelet-derived growth factor receptor alpha (Homo sapiens), P16234 [T674I]; assay: Inhibition of PDGFRA T674I mutant at 10 uM
[8] = Inhibition of DNA-PK at 10 uM
[9] = biological target: Mitogen-activated protein kinase 9 (Homo sapiens) (UniProt P45984); assay: Inhibition of JNK2 at 10 uM
Sequence of Mitogen-activated protein kinase 9 (Homo sapiens) (P45984 whole entry, looked up): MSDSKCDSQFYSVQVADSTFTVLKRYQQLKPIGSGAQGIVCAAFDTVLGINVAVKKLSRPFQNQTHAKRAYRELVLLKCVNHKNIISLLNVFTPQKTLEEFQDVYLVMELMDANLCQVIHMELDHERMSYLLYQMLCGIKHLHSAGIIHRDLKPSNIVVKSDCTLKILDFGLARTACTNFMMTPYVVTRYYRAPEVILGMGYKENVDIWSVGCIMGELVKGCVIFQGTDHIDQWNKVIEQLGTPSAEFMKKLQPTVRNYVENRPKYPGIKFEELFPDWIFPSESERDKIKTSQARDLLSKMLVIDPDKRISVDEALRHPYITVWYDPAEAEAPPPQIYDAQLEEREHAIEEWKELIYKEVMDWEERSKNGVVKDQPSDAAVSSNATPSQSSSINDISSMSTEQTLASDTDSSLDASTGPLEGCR

[10] = biological target: Dual specificity protein kinase CLK2 (Homo sapiens) (UniProt P49760); assay: Inhibition of CLK2 at 10 uM
[11] = biological target: Muscle, skeletal receptor tyrosine-protein kinase (Homo sapiens) (UniProt O15146); assay: Inhibition of MUSK at 10 uM
[12] = biological target: Receptor-type tyrosine-protein kinase FLT3 (Homo sapiens) (UniProt P36888); assay: Inhibition of FLT3 at 10 uM
[13] = biological target: Tyrosine-protein kinase ABL1 (Homo sapiens) (UniProt P00519); assay: Inhibition of ABL1 […] mutant at 10 uM
Sequence of Tyrosine-protein kinase ABL1 (Homo sapiens) (P00519 whole entry): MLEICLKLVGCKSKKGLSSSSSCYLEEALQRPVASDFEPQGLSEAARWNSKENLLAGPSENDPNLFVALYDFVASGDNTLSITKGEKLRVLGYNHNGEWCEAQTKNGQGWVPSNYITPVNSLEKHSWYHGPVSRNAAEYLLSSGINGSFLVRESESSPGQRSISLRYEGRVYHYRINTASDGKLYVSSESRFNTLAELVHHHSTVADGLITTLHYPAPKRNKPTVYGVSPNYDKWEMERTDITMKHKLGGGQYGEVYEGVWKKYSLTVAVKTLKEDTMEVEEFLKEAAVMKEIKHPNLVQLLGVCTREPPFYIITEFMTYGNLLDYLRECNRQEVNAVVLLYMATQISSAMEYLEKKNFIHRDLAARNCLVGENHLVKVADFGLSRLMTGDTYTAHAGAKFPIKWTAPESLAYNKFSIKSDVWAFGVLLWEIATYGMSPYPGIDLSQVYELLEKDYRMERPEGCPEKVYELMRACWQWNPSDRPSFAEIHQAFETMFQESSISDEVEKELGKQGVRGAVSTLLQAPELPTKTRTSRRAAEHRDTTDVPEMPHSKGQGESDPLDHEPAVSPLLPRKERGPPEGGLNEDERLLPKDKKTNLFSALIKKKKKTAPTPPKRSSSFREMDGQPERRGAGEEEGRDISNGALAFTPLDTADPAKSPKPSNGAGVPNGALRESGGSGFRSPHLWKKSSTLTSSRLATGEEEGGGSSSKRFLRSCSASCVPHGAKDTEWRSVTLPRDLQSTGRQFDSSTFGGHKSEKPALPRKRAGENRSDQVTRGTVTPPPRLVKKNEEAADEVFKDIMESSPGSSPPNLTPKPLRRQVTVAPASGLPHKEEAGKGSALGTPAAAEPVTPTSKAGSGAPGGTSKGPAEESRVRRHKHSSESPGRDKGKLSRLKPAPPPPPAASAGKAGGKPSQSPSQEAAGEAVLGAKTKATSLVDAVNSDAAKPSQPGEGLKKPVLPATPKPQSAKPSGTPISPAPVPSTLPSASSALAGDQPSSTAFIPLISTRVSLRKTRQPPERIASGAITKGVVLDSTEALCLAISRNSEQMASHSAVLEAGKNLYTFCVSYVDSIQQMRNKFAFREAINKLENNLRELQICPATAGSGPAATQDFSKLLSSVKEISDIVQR

[14] = biological target: NT-3 growth factor receptor (Homo sapiens) (UniProt Q16288); assay: Inhibition of NTRK3 at 10 uM
Sequence of NT-3 growth factor receptor (Homo sapiens) (Q16288 32-839 limits assumed): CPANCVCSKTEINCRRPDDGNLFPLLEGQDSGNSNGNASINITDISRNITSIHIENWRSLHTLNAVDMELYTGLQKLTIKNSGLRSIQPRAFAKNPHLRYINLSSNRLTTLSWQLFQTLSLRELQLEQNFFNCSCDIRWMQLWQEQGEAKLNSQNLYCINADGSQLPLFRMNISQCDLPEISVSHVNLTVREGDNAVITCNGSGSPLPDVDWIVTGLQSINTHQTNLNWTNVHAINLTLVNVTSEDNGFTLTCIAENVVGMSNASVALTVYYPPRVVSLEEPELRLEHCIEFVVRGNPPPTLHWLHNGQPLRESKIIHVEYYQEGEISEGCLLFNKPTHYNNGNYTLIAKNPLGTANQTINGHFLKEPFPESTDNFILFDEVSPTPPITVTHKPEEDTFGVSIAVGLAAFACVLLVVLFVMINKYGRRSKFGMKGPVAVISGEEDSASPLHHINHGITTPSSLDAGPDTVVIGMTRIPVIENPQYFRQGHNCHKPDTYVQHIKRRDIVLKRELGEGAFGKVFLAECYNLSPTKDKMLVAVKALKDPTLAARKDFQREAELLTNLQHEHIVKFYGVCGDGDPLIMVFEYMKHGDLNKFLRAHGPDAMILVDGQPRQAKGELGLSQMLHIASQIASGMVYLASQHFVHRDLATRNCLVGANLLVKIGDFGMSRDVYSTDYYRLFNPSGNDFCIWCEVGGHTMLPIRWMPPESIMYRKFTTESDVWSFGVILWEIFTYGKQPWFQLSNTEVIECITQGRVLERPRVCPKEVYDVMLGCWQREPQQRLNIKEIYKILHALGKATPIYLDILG

[15] = biological target: Phosphatidylinositol 4,5-bisphosphate 3-kinase catalytic subunit gamma isoform (Homo sapiens, UniProt P48736); assay: Inhibition of PI3Kgamma
[16] = biological target: Serine/threonine-protein kinase haspin (Homo sapiens) (UniProt Q8TF76); assay: Inhibition of GSG2 at 10 uM
[17] = biological target: Maternal embryonic leucine zipper kinase (Homo sapiens) (UniProt Q14680); assay: Inhibition of MELK at 10 uM
MCF7 = assay: Growth inhibition of human MCF7 cells after 72 hrs by ATPlite assay; assay type: functional; settings: MCF7, 72 h
Procedure, shortened: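 Cells seeded at about 3000 per well, grown 24 h, then given fresh medium and test compound in triplicate at 0.5 to 100µM in DMSO (0.5% final). Exposure 72 h at 37 °C, 5% CO₂. Viability measured by ATPlite luminescence and normalized to DMSO-treated controls. GI50 obtained by curve fitting. HeLa cultured in DMEM/10% FBS; MCF7, MDA-MB-231 and PC3 cultured in RPMI+GlutaMAX/10% FBS.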

[18] = biological target: Cyclin-dependent kinase 5/CDK5 activator 1 (Homo sapiens) (UniProt Q00535+Q15078); assay: Inhibition of CDK5/P25 at 10 uM; assay type: protein-complex assay
[19] = biological target: BDNF/NT-3 growth factors receptor (Homo sapiens) (UniProt Q16620); assay: Inhibition of NTRK2 at 10 uM
[20] = biological target: Serine/threonine-protein kinase Sgk1 (Homo sapiens) (UniProt O00141); assay: Inhibition of SGK1 at 10 uM
[21] = biological target: Vascular endothelial growth factor receptor 2 (Homo sapiens) (UniProt P35968); assay: Inhibition of KDR at 10 uM
Sequence of Vascular endothelial growth factor receptor 2 (Homo sapiens) (P35968 whole entry): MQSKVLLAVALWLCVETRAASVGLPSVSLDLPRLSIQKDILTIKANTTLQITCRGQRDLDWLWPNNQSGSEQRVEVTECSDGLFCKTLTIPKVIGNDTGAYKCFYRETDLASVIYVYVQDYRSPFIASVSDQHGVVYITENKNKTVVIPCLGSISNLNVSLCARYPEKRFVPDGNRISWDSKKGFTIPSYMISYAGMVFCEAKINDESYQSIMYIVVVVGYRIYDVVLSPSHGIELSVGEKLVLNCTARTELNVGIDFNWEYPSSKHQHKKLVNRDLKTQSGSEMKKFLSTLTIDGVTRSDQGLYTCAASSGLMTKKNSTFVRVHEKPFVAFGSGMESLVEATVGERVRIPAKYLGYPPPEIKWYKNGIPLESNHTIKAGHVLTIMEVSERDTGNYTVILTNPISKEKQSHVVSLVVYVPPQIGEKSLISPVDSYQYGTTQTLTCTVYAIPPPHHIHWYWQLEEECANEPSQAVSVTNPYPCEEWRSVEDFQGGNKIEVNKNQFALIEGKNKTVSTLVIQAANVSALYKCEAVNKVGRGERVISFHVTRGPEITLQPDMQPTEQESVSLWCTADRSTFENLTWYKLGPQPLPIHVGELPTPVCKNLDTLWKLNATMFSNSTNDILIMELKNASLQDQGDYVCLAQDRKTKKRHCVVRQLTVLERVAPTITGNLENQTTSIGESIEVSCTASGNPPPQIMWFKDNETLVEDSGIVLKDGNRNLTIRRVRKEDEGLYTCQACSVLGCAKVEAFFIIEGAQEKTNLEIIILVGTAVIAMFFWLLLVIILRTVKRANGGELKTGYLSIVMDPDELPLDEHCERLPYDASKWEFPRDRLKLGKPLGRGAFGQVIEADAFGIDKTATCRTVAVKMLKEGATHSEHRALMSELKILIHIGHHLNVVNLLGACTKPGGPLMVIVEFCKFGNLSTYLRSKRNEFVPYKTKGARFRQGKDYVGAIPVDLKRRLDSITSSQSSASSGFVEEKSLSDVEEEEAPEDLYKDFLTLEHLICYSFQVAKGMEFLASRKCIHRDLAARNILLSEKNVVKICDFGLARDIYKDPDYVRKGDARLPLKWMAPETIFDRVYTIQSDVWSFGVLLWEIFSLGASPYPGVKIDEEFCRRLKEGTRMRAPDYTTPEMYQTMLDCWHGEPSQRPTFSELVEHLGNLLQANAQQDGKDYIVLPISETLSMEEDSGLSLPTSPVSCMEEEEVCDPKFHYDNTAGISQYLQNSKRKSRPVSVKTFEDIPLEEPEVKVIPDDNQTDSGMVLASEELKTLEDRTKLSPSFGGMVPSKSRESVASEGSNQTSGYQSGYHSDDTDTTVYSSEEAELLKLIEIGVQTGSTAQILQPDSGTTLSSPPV

[22] = biological target: Mitogen-activated protein kinase 8 (Homo sapiens) (UniProt P45983); assay: Inhibition of JNK1 at 10 uM

Sequence of Proto-oncogene tyrosine-protein kinase receptor Ret (Homo sapiens), P07949 [Y791F] (P07949 whole entry Y791F): as the sequence (P07949 whole entry V804L) above, with Y791F, L804V counted along it

## C(#Cc1n[nH]c2ccccc12)c1ccncc1
[1]
  inhibition: > 50%
Plasma
  Stability: 97%
[2]
  inhibition: > 50%
[3]
  inhibition: > 50%
U-87MG ATCC
  growth inhibition (GI): Active
[4]
  IC50: 39 µM
[5]
  inhibition: > 50%
[6]
  inhibition: > 50%
[7]
  inhibition: > 50%
[8]
  inhibition: > 50%
[9]
  inhibition: > 50%
[10]
  inhibition: > 50%
[11]
  inhibition: > 50%
[12]
  inhibition: > 50%
[13]
  inhibition: > 50%
[14]
  inhibition: > 50%
[15]
  IC50: 40 µM
[16]
  inhibition: > 50%
[17]
  inhibition: > 50%
MCF7
  GI50: 2.58 µM
[18]
  inhibition: > 50%
[19]
  inhibition: > 50%
[20]
  inhibition: > 50%
[21]
  inhibition: > 50%
[22]
  inhibition: > 50%

Source: ChEMBL document CHEMBL1629532, “Design, synthesis, and structure-activity relationships of 3-ethynyl-1H-indazoles as inhibitors of the phosphatidylinositol 3-kinase signaling pathway” (J Med Chem, 2010)
